Measured values from ChEMBL document CHEMBL4043279 (Bioorg Med Chem Lett, 2017).
pIC50: −log10 of the molar value. The source made the active and inactive calls. The rule behind the calls is not given here.

How the values were obtained:
[1] = test system: PC-3; assay: Antiproliferative activity against human PC3 cells treated for 24 hrs measured after 72 hrs by MTT assay; format: functional, cell-based
[2] = test system: HL-60; assay: Antiproliferative activity against human HL60 cells treated for 24 hrs measured after 72 hrs by MTT assay; format: functional, cell-based
[3] = test system: PBMC; assay: Antiproliferative activity against human PBMC treated for 24 hrs measured after 72 hrs by MTT assay; format: cell-based
[4] = test system: HepG2; assay: Antiproliferative activity against human HepG2 cells treated for 24 hrs measured after 72 hrs by MTT assay; format: functional, cell-based
[5] = test system: THP-1; assay: Antiproliferative activity against human THP1 cells treated for 24 hrs measured after 72 hrs by MTT assay; format: functional, cell-based
[6] = test system: HL-60; assay: Cell cycle arrest in human HL60 cells assessed as accumulation at S-phase at 0.5 uM after 48 hrs by propidium iodide staining based flow cytometry (reference value: 25.19%); format: functional
[7] = test system: HL-60; assay: Induction of apoptosis in human HL60 cells assessed as nuclear fragmentation at 0.25 to 1 uM after 48 hrs by […]; format: functional, cell-based
[8] = test system: HL-60; assay: Cell cycle arrest in human HL60 cells assessed as accumulation at G1-phase at 1 uM after 48 hrs by propidium iodide staining based flow cytometry (reference value: 63.21%); format: functional
[9] = test system: HL-60; assay: Induction of mitochondrial membrane potential loss in human HL60 cells assessed as cells with collapsed mitochondrial membrane potential at 1 uM after 48 hrs by JC-1 staining based flow cytometry (reference value: 7.81%); format: functional
[10] = test system: HL-60; assay: Induction of apoptosis in human HL60 cells after 48 hrs by Annexin V-FITC/propidium iodide staining based flow cytometry; format: functional, cell-based
Method in brief: (§1)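 HL-60 cells were treated for 48 h with vehicle alone or with 0.25, 0.5 or 1.0 μM. Cells were then stained with FITC-Annexin V and PI and analysed by two-parameter flow cytometry. Quadrants were scored as viable (LL), early apoptotic (LR), late apoptotic/necrotic (UR) and necrotic (UL). Total apoptosis was taken as early plus late.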

[11] = test system: HL-60; assay: Induction of mitochondrial membrane potential loss in human HL60 cells assessed as cells with collapsed mitochondrial membrane potential at 0.25 uM after 48 hrs by JC-1 staining based flow cytometry (reference value: 7.81%); format: functional
[12] = test system: HL-60; assay: Induction of apoptosis in human HL60 cells assessed as early apoptotic cells at 1 uM after 48 hrs by Annexin V-FITC/propidium iodide staining based flow cytometry (reference value: 2.66%); format: functional; method in brief: as §1
[13] = test system: HL-60; assay: Induction of apoptosis in human HL60 cells assessed as live cells at 1 uM after 48 hrs by Annexin V-FITC/propidium iodide staining based flow cytometry (reference value: 95.75%); format: functional; method in brief: as §1
[14] = test system: HL-60; assay: Induction of apoptosis in human HL60 cells assessed as early apoptotic cells at 0.5 uM after 48 hrs by Annexin V-FITC/propidium iodide staining based flow cytometry (reference value: 2.66%); format: functional; method in brief: as §1
[15] = test system: HL-60; assay: Induction of mitochondrial membrane potential loss in human HL60 cells assessed as cells with intact mitochondrial membrane at 1 uM after 48 hrs by JC-1 staining based flow cytometry (reference value: 92.17%); format: functional
[16] = test system: HL-60; assay: Induction of mitochondrial membrane potential loss in human HL60 cells assessed as cells with intact mitochondrial membrane at 0.25 uM after 48 hrs by JC-1 staining based flow cytometry (reference value: 92.17%); format: functional
[17] = test system: HL-60; assay: Cell cycle arrest in human HL60 cells assessed as accumulation at S-phase at 1 uM after 48 hrs by propidium iodide staining based flow cytometry (reference value: 25.19%); format: functional
[18] = test system: HL-60; assay: Induction of apoptosis in human HL60 cells assessed as live cells at 0.25 uM after 48 hrs by Annexin V-FITC/propidium iodide staining based flow cytometry (reference value: 95.75%); format: functional; method in brief: as §1
[19] = test system: HL-60; assay: Cell cycle arrest in human HL60 cells assessed as accumulation at S-phase at 0.25 uM after 48 hrs by propidium iodide staining based flow cytometry (reference value: 25.19%); format: functional
[20] = test system: HL-60; assay: Cell cycle arrest in human HL60 cells assessed as accumulation at G1-phase at 0.5 uM after 48 hrs by propidium iodide staining based flow cytometry (reference value: 63.21%); format: functional
[21] = test system: HL-60; assay: Induction of apoptosis in human HL60 cells assessed as chromatin condensation at 0.25 to 1 uM after 48 hrs […]; format: functional, cell-based
[22] = test system: HL-60; assay: Induction of apoptosis in human HL60 cells assessed as live cells at 0.5 uM after 48 hrs by Annexin V-FITC/propidium iodide staining based flow cytometry (reference value: 95.75%); format: functional; method in brief: as §1
[23] = test system: HL-60; assay: Induction of apoptosis in human HL60 cells assessed as late apoptotic cells at 1 uM after 48 hrs by Annexin V-FITC/propidium iodide staining based flow cytometry (reference value: 1.56%); format: functional; method in brief: as §1
[24] = test system: HL-60; assay: Induction of mitochondrial membrane potential loss in human HL60 cells assessed as cells with collapsed mitochondrial membrane potential at 0.5 uM after 48 hrs by JC-1 staining based flow cytometry (reference value: 7.81%); format: functional
[25] = test system: HL-60; assay: Cell cycle arrest in human HL60 cells assessed as accumulation at G2-phase at 0.25 uM after 48 hrs by propidium iodide staining based flow cytometry (reference value: 11.61%); format: functional
[26] = test system: HL-60; assay: Induction of apoptosis in human HL60 cells assessed as early apoptotic cells at 0.25 uM after 48 hrs by Annexin V-FITC/propidium iodide staining based flow cytometry (reference value: 2.66%); format: functional; method in brief: as §1
[27] = test system: HL-60; assay: Induction of apoptosis in human HL60 cells assessed as necrotic cells at 1 uM after 48 hrs by Annexin V-FITC/propidium iodide staining based flow cytometry (reference value: 0.03%); format: functional; method in brief: as §1
[28] = test system: HL-60; assay: Induction of apoptosis in human HL60 cells assessed as late apoptotic cells at 0.5 uM after 48 hrs by Annexin V-FITC/propidium iodide staining based flow cytometry (reference value: 1.56%); format: functional; method in brief: as §1
[29] = test system: HL-60; assay: Cell cycle arrest in human HL60 cells assessed as accumulation at G1-phase at 0.25 uM after 48 hrs by propidium iodide staining based flow cytometry (reference value: 63.21%); format: functional
[30] = test system: HL-60; assay: Cell cycle arrest in human HL60 cells assessed as accumulation at G2-phase at 0.5 uM after 48 hrs by propidium iodide staining based flow cytometry (reference value: 11.61%); format: functional
[31] = test system: HL-60; assay: Induction of mitochondrial membrane potential loss in human HL60 cells assessed as cells with collapsed mitochondrial membrane potential after 48 hrs by JC-1 staining based flow cytometry; format: functional, cell-based
[32] = test system: HL-60; assay: Cell cycle arrest in human HL60 cells assessed as accumulation at G2-phase at 1 uM after 48 hrs by propidium iodide staining based flow cytometry (reference value: 11.61%); format: functional
[33] = test system: HL-60; assay: Induction of apoptosis in human HL60 cells assessed as necrotic cells at 0.25 uM after 48 hrs by Annexin V-FITC/propidium iodide staining based flow cytometry (reference value: 0.03%); format: functional; method in brief: as §1
[34] = test system: HL-60; assay: Induction of mitochondrial membrane potential loss in human HL60 cells assessed as cells with intact mitochondrial membrane at 0.5 uM after 48 hrs by JC-1 staining based flow cytometry (reference value: 92.17%); format: functional
[35] = test system: HL-60; assay: Induction of apoptosis in human HL60 cells assessed as necrotic cells at 0.5 uM after 48 hrs by Annexin V-FITC/propidium iodide staining based flow cytometry (reference value: 0.03%); format: functional; method in brief: as §1
[36] = test system: HL-60; assay: Induction of apoptosis in human HL60 cells assessed as late apoptotic cells at 0.25 uM after 48 hrs by Annexin V-FITC/propidium iodide staining based flow cytometry (reference value: 1.56%); format: functional; method in brief: as §1

## CN1c2ccccc2C(=O)N2CCc3c(n(CCO)c4ccccc34)C21 (stereo unspecified)
[1]
  pIC50: 4.91
[2]
  pIC50: 5.15
[3]
  pIC50: < 3.70
[4]
  pIC50: < 4.00
[5]
  pIC50: 5.79

## CN1c2ccccc2C(=O)N2CCc3c(n(CCOC(=O)c4ccc(N(CCCl)CCCl)cc4)c4ccccc34)C21 (stereo unspecified)
[1]
  pIC50: < 4.00
[2]
  pIC50: 4.56
[3]
  pIC50: < 3.70
[4]
  pIC50: < 4.00
[5]
  pIC50: 4.47

## COC(=O)[C@H](Cc1ccc(N(CCCl)CCCl)cc1)NC(=O)CCC(=O)OCCCn1c2c(c3ccccc31)CCN1C(=O)c3ccccc3N(C)C21 (stereo partly specified)
[1]
  pIC50: < 4.00
[2]
  pIC50: 5.95
[3]
  pIC50: < 3.70
[4]
  pIC50: < 4.00
[5]
  pIC50: 5.63

## COC(=O)[C@H](Cc1ccc(N(CCCl)CCCl)cc1)NC(=O)CCC(=O)OCCCOCCCn1c2c(c3ccccc31)CCN1C(=O)c3ccccc3N(C)C21 (stereo partly specified)
[6]
  Activity: 26.28%
[7]
  Activity: Active
[8]
  Activity: 45.83%
[9]
  Activity: 62.78%
[10]
  Activity: Dose-dependent effect
[11]
  Activity: 14.13%
[12]
  Activity: 57.54%
[13]
  Activity: 34.97%
[14]
  Activity: 40.31%
[15]
  Activity: 37.22%
[16]
  Activity: 85.67%
[17]
  Activity: 28.18%
[18]
  Activity: 83.31%
[19]
  Activity: 24.42%
[1]
  pIC50: < 4.00
[20]
  Activity: 58.52%
[21]
  Activity: Active
[2]
  pIC50: 6.30
[22]
  Activity: 53.71%
[23]
  Activity: 6.7%
[24]
  Activity: 28.51%
[25]
  Activity: 13.19%
[26]
  Activity: 10.41%
[27]
  Activity: 0.79%
[28]
  Activity: 5.27%
[29]
  Activity: 62.39%
[30]
  Activity: 15.19%
[31]
  Activity: Dose-dependent effect
[32]
  Activity: 25.99%
[3]
  pIC50: < 3.70
[33]
  Activity: 0.58%
[4]
  pIC50: 4.77
[34]
  Activity: 71.49%
[35]
  Activity: 0.72%
[5]
  pIC50: 5.39
[36]
  Activity: 5.69%

## CN1c2ccccc2C(=O)N2CCc3c(n(CCCOC(=O)CCCc4ccc(N(CCCl)CCCl)cc4)c4ccccc34)C21 (stereo unspecified)
[1]
  pIC50: < 4.00
[2]
  pIC50: 5.37
[3]
  pIC50: < 3.70
[4]
  pIC50: < 4.00
[5]
  pIC50: 5.25
